Results on 11 molecules are retold here after ChEMBL document CHEMBL1156237, “Antiviral activity of benzimidazole derivatives. II. Antiviral activity of 2-phenylbenzimidazole derivatives” (Bioorg Med Chem, 2010).

The source made the active and inactive calls. Unless noted, the rule behind the calls is not given here.

For orientation: CC50 means the concentration giving 50% cytotoxicity. By EC50 is commonly meant the concentration giving half of the maximal effect.

A short description of series [1]: Cytotoxicity against african green monkey Vero cells. Format: cell-based. The following applies: chlorocebus sabaeus. Summed up:
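Vero 76 monolayers exposed to serial compound dilutions, run in parallel on the same 24-well plates as the plaque-reduction assays. CC50 is the concentration reducing viability of mock-infected cells by 50%.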

The subject of a further series is Human alphaherpesvirus 1. Briefly: Antiviral activity against HSV1 KOS infected in african green monkey Vero cells after 3 days by plaque reduction assay. It is filed as functional, organism-based. The following applies: Human alphaherpesvirus 1, KOS, 72 h. Put shortly: (§1)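 Plaque reduction assay. Vero 76 cells at 2 × 10^5/well, grown overnight to confluence in D-MEM with 10% FBS. Infected 2 h with 50–100 PFU/well, unadsorbed virus removed. Overlay of D-MEM with 1% inactivated FBS and 0.75% methylcellulose, with or without serial compound dilutions. Incubated at 37 °C for 3 days (HSV-1 KOS, CVB-2 Ohio-1) or 5 days (RSV A2). Fixed and stained with crystal violet in 50% ethanol; plaques counted; EC50 by linear regression.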
A general note: Plaque reduction counts the foci of infection that form in a cell layer.

The nature of series [2]: Cytotoxicity against BHK cells after 48 to 96 hrs by MTT assay. The following applies: hamster. It is filed as cell-based, Mesocricetus auratus. Summed up: (§2)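 Cell seeding: MDBK at 6 × 10^5 cells/mL in MEM-E with 10% horse serum and 1 mM Na pyruvate; BHK at 1 × 10^6 cells/mL in MEM-E with 10% FBS. Serial compound dilutions, 37 °C, 5% CO2. Viability of mock-infected cells by MTT after 48–96 h; CC50 is the concentration reducing viability by 50%.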

For series [3], the system named is Human immunodeficiency virus 1. Briefly: Antiviral activity against HIV1 3B infected in human MT4 cells assessed as protection from virus-induced cytopathogenicity after 4 days by MTT method. It is filed as functional, organism-based. Summed up: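 MT-4 cells, 1 × 10^4/well in RPMI with or without serial compound dilutions, infected with HIV-1 IIIB, 100 CCID50 (m.o.i. 0.01). Protection from virus-induced cytopathogenicity read by MTT.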
For orientation: Cytopathic effects are the visible damage that an infection or toxin causes in cultured cells.

Another series has as its system Vaccinia virus. Description: Antiviral activity against Vaccinia virus Elstree-Lister infected in african green monkey Vero cells after 3 days by plaque reduction assay. Format: functional, organism-based. The following applies: Orthopoxvirus vaccinia.
The nature of series [4]: Cytotoxicity against MDBK cells after 48 to 96 hrs by MTT assay. The following applies: cattle, MDBK cells. Format: cell-based, Bos taurus. Summed up: as §2
The test system of the next series is Yellow fever virus. Description: Antiviral activity against Yellow fever virus 17D infected in BHK cells assessed as protection from virus-induced cytopathogenicity after 3 to 4 days by MTT method. It is filed as functional, organism-based.
Series [5] has as its system Respiratory syncytial virus. Description: Antiviral activity against RSV A2 infected in african green monkey Vero cells after 5 days by plaque reduction assay. It is filed as functional, organism-based. Put shortly:
as §1

Series [6] relates to Mammalian orthoreovirus 1. Briefly: Antiviral activity against Reovirus 1 3651 infected in BHK21 cells assessed as protection from virus-induced cytopathogenicity after 3 to 4 days by MTT method. Format: functional, organism-based. The following applies: BHK-21.
In series [7] the test system is Vesicular stomatitis virus. Briefly: Antiviral activity against VSV Indiana lab infected in african green monkey Vero cells after 2 days by plaque reduction assay. Format: functional, organism-based.
Another series concerns Coxsackievirus B2. Description: Antiviral activity against Human coxsackievirus B2 Ohio-1 infected in african green monkey Vero cells after 3 days by plaque reduction assay. It is filed as functional, organism-based, Coxsackievirus B2 (strain Ohio-1). The following applies: Enterovirus B, Vero, 72 h. Summed up:
as §1

For another series, the system named is Poliovirus 1. Description: Antiviral activity against Polio virus type1 Sabin strain Chat infected in african green monkey Vero cells after 2 days by plaque reduction assay. The following applies: Enterovirus C, 48 h. It is filed as functional, organism-based, Human poliovirus 1 strain Sabin.
Series [8] relates to Bovine viral diarrhea virus 1. Briefly: Antiviral activity against Bovine viral diarrhea virus NADL infected in MDBK cells assessed as protection from virus-induced cytopathogenicity after 3 to 4 days by MTT method. The following applies: Bovine viral diarrhea virus isolates and strains, MDBK. It is filed as functional, organism-based, Bovine viral diarrhea virus 1-NADL. Summed up: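 Cytopathogenicity protection assay. MDBK cells at 3 × 10^4/well, grown overnight to confluence. Infected with BVDV NADL at m.o.i. 0.01 in MEM-E with 0.5% inactivated FBS, 1 mM Na pyruvate and 1% kanamycin. Serial compound dilutions added after 1 h. After 3–4 days at 37 °C, viability read by MTT; EC50 is the concentration giving 50% protection.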

Series [9] can be described thus: Cytotoxicity against human MT4 cells after 96 hrs by MTT assay. It is filed as cell-based. The following applies: MT4 cells. Summed up:
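Exponentially growing MT-4 cells at 1 × 10^5 cells/mL in RPMI-1640 with 10% FCS, exposed to serial compound dilutions at 37 °C, 5% CO2. Viability by MTT after 96 h; CC50 is the concentration reducing viability of mock-infected cells by 50%.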

As for `Cn1c(-c2ccc(N)cc2)nc2cc(C(F)(F)F)ccc21`, the CC50 in series [1] is over 100 µM; in series [2] it was 85 µM; in series [4], 74 µM. The EC50 in the series on Human alphaherpesvirus 1 was over 100 µM; in the series on Yellow fever virus, over 85 µM; in the series on Coxsackievirus B2, 14 µM; in the series on Poliovirus 1 it was 20 µM; in [8], 69 µM. In addition, the outcome (in series [3]; with Vaccinia virus; in series [5]; in series [6]; in series [7]) was inactive. The molecule further came in with a CC50 at 96 h in [9] of 20 µM.
On to `CC(=O)Nc1ccc(-c2nc3cc(C(F)(F)F)ccc3n2C23CC4CC(CC(C4)C2)C3)cc1`, for which the CC50 was over 100 µM in [1], over 100 µM in series [2] and 82 µM in series [4]. The EC50 in the series on Human alphaherpesvirus 1 was over 100 µM; in the series on Yellow fever virus, over 100 µM; in the series on Coxsackievirus B2 it was over 100 µM; in the series with Poliovirus 1 it was over 100 µM; in series [8], over 82 µM. The outcome (in series [3]; in the series on Vaccinia virus; in [5]; in series [6]; in [7]) was inactive. Also, in series [9], the 50% cytotoxic concentration (CC50) at 96 h was determined as 28 µM.
On to `CCC(=O)Nc1ccc(-c2nc3cc(C(F)(F)F)ccc3n2C2CCCCC2)cc1`, for which the CC50 in [1] is over 100 µM; in [2], 15 µM; in [4], 18 µM. Besides, the EC50 is over 100 µM with Human alphaherpesvirus 1; over 15 µM in the series with Yellow fever virus; 7 µM with Coxsackievirus B2; 30 µM with Poliovirus 1; over 18 µM in series [8]. Also, the outcome (in series [3]; in the series with Vaccinia virus; in [5]; in series [6]; in series [7]) was inactive. Besides, in series [9], the CC50 at 96 h was determined as 17 µM.
As to `CCN(CC)CC(=O)Nc1ccc(-c2nc3cc(C(F)(F)F)ccc3n2C)cc1`, the 50% cytotoxic concentration (CC50) was 90 µM in [1], 16 µM in [2] and 57 µM in series [4]. For the same molecule, the EC50 in the series with Human alphaherpesvirus 1 was over 90 µM; with Yellow fever virus it was 7 µM; with Coxsackievirus B2 it was 21 µM; with Poliovirus 1 it was 35 µM; in [8], 10 µM. Moreover, the result (in [3]; in the series on Vaccinia virus; in series [5]; in series [6]; in [7]) was inactive. In series [9], this molecule came in with a CC50 at 96 h of 9 µM.
Regarding `Nc1ccc(-c2nc3cc(C(F)(F)F)ccc3n2C23CC4CC(CC(C4)C2)C3)cc1`, the CC50 was determined as 60 µM in [1], 16 µM in series [2] and 19 µM in series [4]. Besides, the EC50 with Human alphaherpesvirus 1 was over 60 µM; with Yellow fever virus it was over 16 µM; in the series on Coxsackievirus B2, 11 µM; in the series with Poliovirus 1, over 60 µM; in [8], 7 µM. Besides, the outcome (in [3]; in the series on Vaccinia virus; in [5]; in series [6]; in [7]) was inactive. This molecule also yielded a CC50 at 96 h in series [9] of 19 µM.
For `O=C(CN1CCN(c2ccccc2)CC1)Nc1ccc(-c2nc3cc(C(F)(F)F)ccc3n2C23CC4CC(CC(C4)C2)C3)cc1`, the CC50 in [1], in series [2] and in series [4] was over 100 µM throughout. Also, the EC50 in the series with Human alphaherpesvirus 1 is over 100 µM; in the series on Yellow fever virus, over 100 µM; with Coxsackievirus B2, 27 µM; in the series with Poliovirus 1, over 100 µM; in series [8], over 100 µM. The result (in [3]; with Vaccinia virus; in series [5]; in series [6]; in series [7]) was inactive. The same molecule showed a CC50 at 96 h in [9] of over 100 µM.
Turning to `Cn1c(-c2ccc(NC(=O)CN3CCCCC3)cc2)nc2cc(C(F)(F)F)ccc21`, the CC50 is over 100 µM in series [1], over 100 µM in series [2] and 100 µM in series [4]. For the same molecule, the EC50 is over 100 µM with Human alphaherpesvirus 1; over 100 µM in the series with Yellow fever virus; 32 µM with Coxsackievirus B2; over 100 µM in the series on Poliovirus 1; 6 µM in [8]. In addition, the outcome (in series [3]; with Vaccinia virus; in [5]; in series [6]; in series [7]) was inactive. For the same molecule, the CC50 at 96 h in series [9] came out at 9 µM.
As for `Nc1ccc(-c2nc3cc(C(F)(F)F)ccc3n2C2CCCCC2)cc1`, the CC50 in series [1], in [2] and in series [4] was over 100 µM in each case. Further, the EC50 (with Human alphaherpesvirus 1; with Yellow fever virus; in the series on Coxsackievirus B2; with Poliovirus 1; in [8]) was over 100 µM throughout. Besides, the result (in [3]; in the series with Vaccinia virus; in series [5]; in series [6]; in series [7]) was inactive. In series [9], this molecule yielded a CC50 at 96 h of 44 µM.
For the molecule `Cn1c(-c2ccc(NC(=O)CN3CCOCC3)cc2)nc2cc(C(F)(F)F)ccc21`, the CC50 in series [1], in series [2] and in [4] was over 100 µM each time. Moreover, the EC50 (in the series with Human alphaherpesvirus 1; with Yellow fever virus; in the series on Coxsackievirus B2; in the series on Poliovirus 1; in [8]) was over 100 µM each time. Also, the outcome (in series [3]; in the series with Vaccinia virus; in [5]; in [6]; in series [7]) was inactive. Further, the CC50 at 96 h in [9] was at least 100 µM.
On to `CCC(=O)Nc1ccc(-c2nc3cc(C(F)(F)F)ccc3n2C23CC4CC(CC(C4)C2)C3)cc1`, for which the CC50 in series [1], in series [2] and in [4] was over 100 µM in each case. Also, the EC50 (with Human alphaherpesvirus 1; in the series on Yellow fever virus; in the series on Coxsackievirus B2; in the series with Poliovirus 1; in series [8]) was over 100 µM each time. Also, the result (in [3]; in the series with Vaccinia virus; in series [5]; in series [6]; in series [7]) was inactive. The molecule also registered a CC50 at 96 h in series [9] of 86 µM.
For the molecule `Cn1c(-c2ccc(NC(=O)CN3CCSCC3)cc2)nc2cc(C(F)(F)F)ccc21`, the CC50 in series [1], in series [2] and in series [4] was over 100 µM in each case. In addition, the EC50 in the series on Human alphaherpesvirus 1 is over 100 µM; in the series on Yellow fever virus it was 46 µM; with Coxsackievirus B2 it was 22 µM; in the series on Poliovirus 1, over 100 µM; in series [8] it was 8 µM. Moreover, the outcome (in [3]; in the series on Vaccinia virus; in series [5]; in [6]; in series [7]) was inactive. The CC50 at 96 h in series [9] was found to be 10 µM.
